Source: PubChem BioAssay (several laboratories)
Sampled rows, rich in hits. Any-hit rate of the full collection: about 1.6%.
HKDC1 inh: HKDC1 (human) hexokinase inhibition; 340,000 compounds, 0.16% hits; inhibition, % at 20 µM; recombinant HKDC1, G6PDH/diaphorase resazurin coupled fluorescence; AID 493160;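 active = inhibition above about 35% when tested at 20 µM, limit read from the data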;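 also: plate controls were DMSO wells with enzyme for no effect and DMSO wells lacking enzyme for full effect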
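Test system: recombinant HKDC1 (HK5) hexokinase enzyme, produced in-house; Amount: enzyme 5 µg/mL final; Buffer or medium: Tris pH 8.0 buffer with MgCl2, Tween-20, BSA, BME; Reagent: glucose and ATP substrates; Doses: 20 µM test compound, 1% DMSO; Incubation: 90 min reaction incubation at room temperature, dark; Detection: resorufin fluorescence at 613 nm.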
Fh CTSL1 inh: blocks F. hepatica cathepsin L1 in PFM18AAP counter-screen | recombinant F. hepatica cathepsin L1, Z-Leu-Arg-MCA fluorescence | inhibition, % at 5.96 µM | 300,000 compounds, 0.49% hits | AID 1906;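 active = inhibition above the mean of all tested compounds plus 3 SD, set per screening campaign, cut at about 17% in these data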;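 also: 0% = plate median of test compound wells and 100% = 1 µM Z-Phe-Ala-diazomethylketone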
PAD4 inh: PAD4 (human) enzyme inhibition; Q9UM07; recombinant PAD4, RCA probe fluorescence polarization; inhibition, % at 6.36 µM; 330,000 compounds, 0.41% hits; AID 485272;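 active = percent inhibition above a cutoff equal to the mean of all tested compounds plus 3 SD, cut at about 15% in these data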;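 also: 0% = PAD4 with RCA probe and DMSO and 100% = probe without PAD4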
GSTO1 inh: counter-screen for RBBP9 inhibitors: inhibitors of human GSTO1; 300,000 compounds, 1.1% hits; inhibition, % at 5.96 µM; AID 1974; recombinant GSTO1, activity-based probe fluorescence polarization;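 active = inhibition above the campaign mean inhibition plus 3 SD, cut at about 35% in these data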;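 also: 0% = GSTO1-1 with DMSO and 100% = wells lacking GSTO1-1 enzyme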
Target sequence (P78417 whole entry, looked up): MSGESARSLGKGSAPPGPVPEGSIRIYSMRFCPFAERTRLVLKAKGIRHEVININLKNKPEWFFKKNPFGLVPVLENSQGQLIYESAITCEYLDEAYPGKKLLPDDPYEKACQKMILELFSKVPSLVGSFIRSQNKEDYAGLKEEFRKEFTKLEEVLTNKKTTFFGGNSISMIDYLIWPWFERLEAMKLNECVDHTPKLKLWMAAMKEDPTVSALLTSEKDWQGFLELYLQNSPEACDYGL
UCH37 DUB inh: blocks the human deubiquitinase UCH37; Q9Y5K5; inhibition, % (test concentration not listed); 330,000 compounds, 0.33% hits; purified proteasome/UCH37, Ub-AMC cleavage fluorescence;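 active = mean inhibition over replicate wells above about 20%, limit read from the data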;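 also: 0% = compound-free wells with enzyme and 100% = wells lacking proteasome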
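Schedule: 30 min plus 25 min, room temperature / Material: human UCH37 within purified proteasomes / Technique: AMC fluorescence intensity at 355/460 nm / Buffer or medium: pH 7.4 Tris-HCl (50 mM) with ovalbumin, ATP-MgCl2, DTT / Controls: wells without proteasome as full block, compound-free enzyme plus substrate as uninhibited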
TDP2 inh: blocks human TDP2 phosphodiesterase activity; O95551; inhibition, % at 12.8 µM; 370,000 compounds, 0.34% hits; recombinant TDP2, T5PNP hydrolysis, p-nitrophenol absorbance 415 nm;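 active = inhibition above the mean of all tested compounds plus 3 SD, set per campaign, cut at about 25% in these data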;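 also: 0% = DMSO with enzyme and 100% = buffer with substrate but no TDP2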
Target sequence (O95551 whole entry, looked up): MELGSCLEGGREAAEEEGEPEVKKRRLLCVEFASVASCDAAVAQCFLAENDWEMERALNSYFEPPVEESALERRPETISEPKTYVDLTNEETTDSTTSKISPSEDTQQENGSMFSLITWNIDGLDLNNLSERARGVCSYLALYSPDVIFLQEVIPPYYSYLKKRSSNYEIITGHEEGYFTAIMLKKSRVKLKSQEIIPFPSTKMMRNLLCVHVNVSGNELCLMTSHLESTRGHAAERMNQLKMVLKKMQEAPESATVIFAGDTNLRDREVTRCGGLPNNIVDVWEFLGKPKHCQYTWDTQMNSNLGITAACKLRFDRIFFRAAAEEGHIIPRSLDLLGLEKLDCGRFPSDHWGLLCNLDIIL
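System: recombinant human TDP2 / Amount: 120 nM TDP2 per well / Also added: 5 mM T5PNP chromogenic substrate / Doses: 12.8 µM single point, 1% DMSO / Incubation: 2 h at 37 °C / Detection: p-Nitrophenol epi absorbance / Evaluation: % inhibition relative to enzyme-containing and enzyme-free wells / Repeats: singlicate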
HKDC1 act conf2: confirmation of human HKDC1 activators | inhibition, % at 20 µM | shares compounds with HKDC1 inh | recombinant HKDC1, G6PDH/diaphorase resazurin fluorescence; stronger effect = lower value | 740 compounds, 14% hits;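 active = inhibition at or below a set negative limit, negative inhibition meaning the enzyme was activated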
UCH37 confirm: UCH37 Ub-AMC cleavage inhibition, confirmed. shares compounds with UCH37 DUB inh. Proteasome-bound UCH37, Ub-AMC cleavage fluorescence. inhibition, % at 20 µM. 480 compounds, 27% hits;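 active = average inhibition over replicates above about 50%, so the earlier screening hit is confirmed, limit read from the data; inactive = the rest, counted as false positives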;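 also: based on cleavage rate fitted by regression over a 30 min kinetic read; 0% = proteasome plus Ub-AMC and 100% = Ub-AMC without proteasome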
TDP2 confirm: human TDP2 inhibition, confirmation | shares compounds with TDP2 inh | recombinant human TDP2, absorbance read-out | inhibition, % at 12.8 µM | 1,100 compounds, 22% hits | AID 743263; in the data active = inhibition above about 25%;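 also: 0% = vehicle with enzyme and 100% = no enzyme buffer only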
* hit, by the source's call; . = no result given; ! = a repeat was not active.

SMILES | HKDC1 inh | Fh CTSL1 inh | PAD4 inh | GSTO1 inh | UCH37 DUB inh | TDP2 inh | HKDC1 act conf2 | others
O=C(/C=C/c1ccccc1)NCC(=O)NN=Cc1ccccc1[N+](=O)[O-] | . | . | . | . | 9 | . | .
CN(C)c1ccc(C=c2c3ccccc3n3c2cc(-c2ccccc2)[n+]3C)cc1 | 37* | . | . | . | . | 30* | 23 | TDP2 confirm=10
CSCCC(NC(=O)c1ccco1)C(=O)NCC(c1ccco1)N1CCCCC1 (centres undefined) | 2 | . | -1 | . | 3 | 0 | .
Nn1cnnc1N/N=C/c1cc(Br)cc(Br)c1O | -52 | 2 | 4 | -20 | . | 54* | -32* | TDP2 confirm=-5
COC(=O)c1ccc(NCc2c(O)ccc(O)c2Br)cc1Cl | 45* | . | . | . | . | -22 | 21
Oc1ccc(O)c(Cc2nc3ccccc3[nH]2)c1 | 54* | -6 | -3 | 70* | 1 | 3 | 56
COc1ccc(C(=O)Nc2cccc(N(C)S(C)(=O)=O)c2)cc1OC | -3 | 3 | -2 | 2 | 1 | -4 | .
CCOC(=O)C(C(=O)OCC)c1cc(Br)c2noc3c2c1C(=O)c1ccccc1-3 | 54* | 2 | 1 | 30 | 1 | 6 | 28
Oc1ccc(C=Nn2c(C3CCCCC3)n[nH]c2=S)c(O)c1 | . | . | . | . | 5 | . | .
O=c1cc(O)sc2ccccc12 | 43* | 0 | -1 | -9 | 0 | -2 | -16
C[c-]1[c-](C)[c-](C)[c-](C)[c-]1C.[Fe].c1cc2nccc(N3CCCC3)[c-]2c1 (centres undefined) | 49*! | 2 | -8 | -3 | 2 | 34* | -2 | TDP2 confirm=26*!
O=C(O)c1ccccc1-c1c2cc(I)c(=O)c(I)c-2oc2c(I)c(O)c(I)cc12 | 69* | 7 | -123 | -196 | 11 | 28* | 43 | TDP2 confirm=40*
O=C(/C=C/c1cccc([N+](=O)[O-])c1)c1ccco1 | 17 | 6 | -5 | 12 | . | -3 | .
CC(NC1=CC(=O)c2cccnc2C1=O)C(O)c1ccccc1 (centres undefined) | 46* | . | . | . | . | 57* | 43 | TDP2 confirm=71*
CSC1=NC(=O)/C(=C\c2cccc3ccccc23)S1 | 33 | -1 | -4 | -20 | 2 | 25* | -11 | TDP2 confirm=0
CC(=O)NC1C(=O)N(CCN2CCOCC2)c2ccc(Br)cc21 (centres undefined) | 81* | -9 | 4 | -4 | . | 44* | 61 | TDP2 confirm=36*
NC1=C(Cl)C(=O)c2ccc(S(N)(=O)=O)cc2C1=O | -134 | . | . | . | 89* | 76* | -43* | UCH37 confirm=92*;TDP2 confirm=74*
COCCNc1ccc([N+](=O)[O-])cc1C(=O)Nc1cccc(C)n1 | -58 | 7 | -1 | 2 | 6 | -27 | -14
CN1CCN(C2=C(Cl)C(=O)c3ccccc3C2=O)CC1 | 44* | . | . | . | 97* | 69* | 33 | UCH37 confirm=97*;TDP2 confirm=80*
CCCCn1c(NC(=O)CC)c(C#N)c2nc3ccccc3nc21 | 4 | 1 | -4 | 8 | -162 | -3 | .
COC(=O)C(C(C)=O)C1=CC(=NS(=O)(=O)c2ccc(C)cc2)c2ccccc2C1=O (centres undefined) | . | . | . | . | 0 | . | .
CC(=O)Nc1sc(NN=Cc2ccccc2Cl)nc1-c1cccs1 | . | . | . | . | -35 | . | .
CCOc1cc(C=NNC(=O)c2ccccn2)ccc1OC(=O)c1cccs1 | . | . | . | . | -19 | . | .
O=[N+]([O-])c1ccc(C=Nc2ccc(Cl)c([N+](=O)[O-])c2)s1 | . | . | . | . | 7 | 10 | .
O=C(O)c1cc(O)c2c(c1)[C@H]([C@H]1c3cc(C(=O)O)cc(O)c3C(=O)c3c(O[C@@H]4O[C@H](CO)[C@@H](O)[C@H](O)[C@H]4O)cccc31)c1cccc(OC3O[C@H](CO)[C@@H](O)[C@H](O)[C@H]3O)c1C2=O (some centres undefined) | 87* | 9 | -51 | 72* | 8 | 46* | 52 | TDP2 confirm=51*
SMILES | HKDC1 inh | Fh CTSL1 inh | PAD4 inh | GSTO1 inh | UCH37 DUB inh | TDP2 inh | HKDC1 act conf2 | others
O=C1C(=Cc2ccc(Br)o2)C(=O)c2ccccc21 | 36* | -3 | 1 | 33 | 13 | . | 36
COc1ccc(C=NNC(=O)c2ccoc2C)cc1COc1c(C)cccc1C | . | . | . | . | 6 | . | .
O=C1C=C(N(CCO)Cc2ccccc2)c2ccccc2C1=O | 35* | . | . | . | 92* | . | 29 | UCH37 confirm=111*
Cc1cccc(NS(=O)(=O)c2ccc3c(c2)CCC(=O)N3)c1 | -7 | 2 | -5 | 4 | 1 | 6 | .
COc1ccc(N/N=C(/N=Nc2nc(C)cc(=O)[nH]2)c2ccccc2)cc1 | -9 | 1 | -2 | 17 | . | 2 | .
COc1ccc(-c2nn(-c3ccccc3)cc2C=NO)cc1OC | . | . | . | . | 0 | . | .
S=C(NCc1ccco1)Nc1ccc(Cl)c(Cl)c1 | -2 | 0 | 3 | -6 | 3 | -18 | .
COc1ccc(OC)c2[nH]c(=O)c(CCNC(=O)c3ccc(S(=O)(=O)N4CCCC4)cc3)cc12 | 33 | -1 | -7 | -1 | 2 | 3 | 32
N#Cc1ccc(C=NNC(=O)c2cc(-c3cccs3)nc3ccccc23)cc1 | . | . | . | . | -42 | . | .
Cc1c(N=C2C=CC(=O)c3ccccc32)c(=O)n(-c2ccccc2)n1C | 42* | . | . | . | 61* | 24 | 35 | UCH37 confirm=47
N#CC(C#N)=Cc1cc2ccccc2nc1N1CCCCC1 | 38* | -1 | 0 | 5 | 2 | 5 | 17
CC(=NNc1ccc([N+](=O)[O-])cc1[N+](=O)[O-])C(C)(C)C(C(=O)O)C(=O)O | . | . | . | . | 17 | . | .
CC1=C(SCc2ccccc2)C(=O)c2ccccc2C1=O | 44* | . | . | . | 32* | 51* | 24 | UCH37 confirm=48
O=C(CNC(=O)C1CCCCC1)OCC(=O)c1ccc(Br)cc1 | -4 | . | . | . | 3 | -1 | .
COc1ccc(C2=CC3=C(Br)C(=O)C(C)(O)C(=O)C3=CO2)cc1 (centres undefined) | 34 | 1 | 0 | 15 | 1 | . | -5
Cc1nn(-c2ccccc2)c(Cl)c1C=NNC(=O)c1cccnc1 | . | . | . | . | 2 | . | .
CC(=NN1CCN(c2ccc(Cl)cc2)CC1)c1cccs1 | . | . | . | . | 0 | . | .
O=C(CNC(=O)c1ccccc1F)NN=Cc1cn[nH]c1-c1ccccc1 | . | . | . | . | 2 | . | .
CCOC(=O)NN=Cc1cn(CCCOc2ccc(C)cc2)c2ccccc12 | . | . | . | . | 3 | . | .
COC1=CC(=O)c2c(ccc3ncnc(N)c23)C1=O | 87* | . | . | . | . | 85* | 88 | TDP2 confirm=82*
